This note sets out measurements from ChEMBL document CHEMBL1136005 (J Med Chem, 2002).

Converted amounts (≈) assume the structure as drawn.

Data set [1] is described as follows: Plasma concentration was determined after 8 hr at a dose 30 mg/kg administered orally to rat-8. It is filed as ADME, organism-based. Also noted: dose 30 mg/kg, route oral. The note with it: po. The method in brief:
(§1)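 Sprague-Dawley rats, n=2 per compound, dosed orally at 30 mg/kg. Plasma drug concentration measured 1 and 8 h after dosing.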

Data set [2] is described as follows: Plasma concentration was determined after 8 hr at a dose 30 mg/kg administered orally to rat-7. It is filed as ADME, organism-based. The arrangement: dose 30 mg/kg, route oral. The note with it: po. The method in brief:
as §1

Data set [3] is described as follows: Plasma concentration was determined after 1 hr at a dose 30 mg/kg administered orally to rat-8. It is filed as ADME, organism-based. Also noted: dose 30 mg/kg, route oral. The note with it: po. The method in brief: as §1
Data set [4] has as its target Platelet-derived growth factor receptor (Homo sapiens, UniProt P09619+P16234). Put plainly: Concentration required for 50% inhibition against autophosphorylation of Platelet-derived growth factor receptor beta in intact cells using a two site ELISA. It is filed as cell-based.
Data set [5] can be described thus: Plasma concentration was determined after 1 hr at a dose 30 mg/kg administered orally to rat-7. It is filed as ADME, organism-based. Also noted: dose 30 mg/kg, route oral. The note with it: po. The method in brief: as §1
The target in data set [6] is Mitogen-activated protein kinase 8 (Homo sapiens, UniProt P45983). The data set is described as follows: Inhibition of c-Jun N-terminal kinase (Jnk). Summed up: (§2)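 Substrate phosphorylation measured in an in vitro assay with purified enzyme; IC50 values in µmol/L.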
Chain of Mitogen-activated protein kinase 8 (P45983 whole entry): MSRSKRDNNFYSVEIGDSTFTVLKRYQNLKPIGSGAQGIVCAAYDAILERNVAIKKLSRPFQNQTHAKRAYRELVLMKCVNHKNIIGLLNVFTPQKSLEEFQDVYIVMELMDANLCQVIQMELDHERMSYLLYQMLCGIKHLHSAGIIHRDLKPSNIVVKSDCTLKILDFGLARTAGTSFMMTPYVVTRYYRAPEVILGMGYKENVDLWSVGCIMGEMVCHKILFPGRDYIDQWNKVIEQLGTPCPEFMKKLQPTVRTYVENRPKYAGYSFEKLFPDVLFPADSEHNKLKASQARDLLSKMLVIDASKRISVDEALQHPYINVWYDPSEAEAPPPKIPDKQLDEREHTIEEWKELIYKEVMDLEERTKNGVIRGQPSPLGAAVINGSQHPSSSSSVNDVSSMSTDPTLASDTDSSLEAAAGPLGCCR
A short description of data set [7]: Plasma concentration was determined after 8 hr at a dose 30 mg/kg administered orally to rat-4. It is filed as ADME, organism-based. Also noted: dose 30 mg/kg, route oral. The note with it: po. Summed up:
as §1

In data set [8] the target is T1, Dual specificity mitogen-activated protein kinase kinase 3 (Homo sapiens, UniProt P46734).
T1 sequence (P46734 whole entry): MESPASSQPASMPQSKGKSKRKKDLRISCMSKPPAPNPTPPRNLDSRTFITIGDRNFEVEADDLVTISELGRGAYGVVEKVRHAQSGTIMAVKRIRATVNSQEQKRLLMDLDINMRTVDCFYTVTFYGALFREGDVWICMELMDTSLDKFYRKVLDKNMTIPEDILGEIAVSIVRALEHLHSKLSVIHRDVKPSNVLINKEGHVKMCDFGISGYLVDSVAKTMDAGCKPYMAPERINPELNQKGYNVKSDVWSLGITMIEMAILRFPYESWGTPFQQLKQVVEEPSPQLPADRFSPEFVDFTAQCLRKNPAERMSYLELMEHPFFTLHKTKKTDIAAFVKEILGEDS
Put plainly: Inhibition of Mitogen activated protein kinase kinase 3. Summed up: as §2

In data set [9] the target is Proto-oncogene tyrosine-protein kinase Src (Homo sapiens, UniProt P12931). The data set is described as follows: Inhibition of Src protein tyrosine kinase. Summed up:
as §2

Data set [10] deals with Mitogen-activated protein kinase; ERK1/ERK2 (Homo sapiens, UniProt P27361+P28482). Put plainly: Inhibition of Extracellular signal-regulated kinase (Erk). It is filed as protein assay. Summed up: as §2
The nature of data set [11]: Plasma concentration was determined after 1 hr at a dose 30 mg/kg administered orally to rat-3. It is filed as ADME, organism-based. Also noted: dose 30 mg/kg, route oral. The note with it: po. The method in brief:
as §1

The target in data set [12] is T2, Receptor-type tyrosine-protein kinase FLT3 (Homo sapiens, UniProt P36888).
T2 sequence (P36888 whole entry): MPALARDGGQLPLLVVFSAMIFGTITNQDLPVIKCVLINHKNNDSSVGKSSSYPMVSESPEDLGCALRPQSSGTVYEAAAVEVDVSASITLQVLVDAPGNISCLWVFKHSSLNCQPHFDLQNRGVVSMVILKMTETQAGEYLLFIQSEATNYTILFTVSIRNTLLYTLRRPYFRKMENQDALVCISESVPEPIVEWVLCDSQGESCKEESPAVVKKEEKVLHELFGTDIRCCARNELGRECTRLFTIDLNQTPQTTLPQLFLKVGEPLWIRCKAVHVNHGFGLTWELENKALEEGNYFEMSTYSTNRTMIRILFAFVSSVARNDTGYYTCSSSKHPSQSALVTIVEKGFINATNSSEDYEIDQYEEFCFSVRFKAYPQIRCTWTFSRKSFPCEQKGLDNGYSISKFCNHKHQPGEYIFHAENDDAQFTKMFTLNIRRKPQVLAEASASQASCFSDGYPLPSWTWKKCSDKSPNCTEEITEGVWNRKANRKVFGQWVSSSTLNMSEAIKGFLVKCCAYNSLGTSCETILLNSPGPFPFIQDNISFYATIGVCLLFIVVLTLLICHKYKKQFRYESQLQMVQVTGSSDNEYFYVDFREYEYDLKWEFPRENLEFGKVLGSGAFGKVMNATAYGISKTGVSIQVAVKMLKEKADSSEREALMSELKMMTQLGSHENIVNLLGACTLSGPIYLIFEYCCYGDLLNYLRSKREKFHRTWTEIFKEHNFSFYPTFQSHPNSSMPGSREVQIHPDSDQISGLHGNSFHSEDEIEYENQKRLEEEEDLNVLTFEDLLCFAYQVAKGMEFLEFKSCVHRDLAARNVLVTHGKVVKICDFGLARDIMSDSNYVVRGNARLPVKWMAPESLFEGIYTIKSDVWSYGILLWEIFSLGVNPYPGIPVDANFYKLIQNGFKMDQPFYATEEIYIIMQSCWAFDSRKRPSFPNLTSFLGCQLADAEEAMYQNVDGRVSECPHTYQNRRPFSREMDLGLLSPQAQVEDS
The data set is described as follows: Inhibition of Flt3 autophosphorylation.

Another data set has as its target MAP kinase p38 (Homo sapiens, UniProt O15264+Q15759+Q16539+P53778). Put plainly: Inhibition of Mitogen-activated protein kinase p38. It is filed as protein assay. Summed up: as §2
The target of data set [13] is Mast/stem cell growth factor receptor Kit (Homo sapiens, UniProt P10721). Put plainly: Inhibition of Mast/stem cell growth factor receptor (c-kit) autophosphorylation.
Chain of Mast/stem cell growth factor receptor Kit (P10721 whole entry): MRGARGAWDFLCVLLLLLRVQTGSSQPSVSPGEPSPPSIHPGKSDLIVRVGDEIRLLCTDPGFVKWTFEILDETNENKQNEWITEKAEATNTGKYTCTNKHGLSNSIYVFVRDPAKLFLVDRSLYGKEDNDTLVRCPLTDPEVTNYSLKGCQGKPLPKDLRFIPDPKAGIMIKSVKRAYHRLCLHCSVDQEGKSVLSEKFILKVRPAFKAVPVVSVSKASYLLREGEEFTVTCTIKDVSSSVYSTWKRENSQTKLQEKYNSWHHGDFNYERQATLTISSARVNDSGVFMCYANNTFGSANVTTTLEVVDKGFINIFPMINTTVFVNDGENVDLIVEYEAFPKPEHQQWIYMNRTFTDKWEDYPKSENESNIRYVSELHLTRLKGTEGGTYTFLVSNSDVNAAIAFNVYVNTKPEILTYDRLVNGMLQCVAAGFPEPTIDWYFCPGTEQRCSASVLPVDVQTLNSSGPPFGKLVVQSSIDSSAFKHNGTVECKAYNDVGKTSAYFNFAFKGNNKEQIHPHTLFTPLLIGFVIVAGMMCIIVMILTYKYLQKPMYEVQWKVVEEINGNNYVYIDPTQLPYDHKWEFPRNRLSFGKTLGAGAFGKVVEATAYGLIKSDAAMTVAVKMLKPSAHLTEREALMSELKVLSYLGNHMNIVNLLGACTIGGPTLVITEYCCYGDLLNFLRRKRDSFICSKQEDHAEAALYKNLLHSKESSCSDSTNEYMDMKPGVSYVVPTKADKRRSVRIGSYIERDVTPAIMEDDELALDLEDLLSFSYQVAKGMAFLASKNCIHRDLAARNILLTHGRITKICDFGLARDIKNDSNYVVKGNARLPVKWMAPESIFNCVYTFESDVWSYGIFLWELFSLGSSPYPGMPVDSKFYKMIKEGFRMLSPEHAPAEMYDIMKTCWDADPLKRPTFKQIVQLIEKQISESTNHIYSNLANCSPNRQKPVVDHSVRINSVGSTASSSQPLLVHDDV
Data set [14] concerns the target Fibroblast growth factor receptor (Homo sapiens, UniProt P22607+P11362+P22455+P21802). Put plainly: Inhibition of Fibroblast growth factor receptor autophosphorylation. It is filed as protein assay.
Data set [15] deals with cAMP-dependent protein kinase (PKA) (Homo sapiens, UniProt P22694+P17612+P22612). Put plainly: Inhibition of Protein kinase A (PKA). It is filed as protein assay. The method in brief:
as §2

The target in another data set is Protein kinase C (PKC). The data set is described as follows: Inhibition of Protein kinase C. It is filed as protein assay. The method in brief: as §2
Data set [16] addresses Dual specificity mitogen-activated protein kinase kinase 1 (Homo sapiens, UniProt Q02750). The data set is described as follows: Inhibition of Mitogen activated protein kinase kinase 1. The method in brief:
as §2

Data set [17] is described as follows: Plasma concentration was determined after 8 hr at a dose 30 mg/kg administered orally to rat-3. It is filed as ADME, organism-based. The arrangement: dose 30 mg/kg, route oral. The note with it: po. Summed up:
as §1

Data set [18] addresses Macrophage colony-stimulating factor 1 receptor (Homo sapiens, UniProt P07333). The data set is described as follows: Inhibition of Colony stimulating factor 1 receptor (CSF-1R) autophosphorylation.
Data set [19] concerns the target T3, Dual specificity mitogen-activated protein kinase kinase 6 (Homo sapiens, UniProt P52564).
T3 sequence (P52564 whole entry): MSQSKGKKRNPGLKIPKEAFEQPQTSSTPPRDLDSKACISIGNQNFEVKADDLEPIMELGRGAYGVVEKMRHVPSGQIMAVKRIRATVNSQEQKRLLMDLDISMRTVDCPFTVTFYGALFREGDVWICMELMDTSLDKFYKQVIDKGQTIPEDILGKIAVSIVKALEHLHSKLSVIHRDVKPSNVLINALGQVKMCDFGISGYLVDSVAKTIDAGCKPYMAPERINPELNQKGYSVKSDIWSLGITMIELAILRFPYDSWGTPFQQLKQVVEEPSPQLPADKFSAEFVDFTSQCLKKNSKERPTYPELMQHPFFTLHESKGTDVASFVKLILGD
The data set is described as follows: Inhibition of Mitogen activated protein kinase kinase 6. The method in brief: as §2

Data set [20] in a line: Plasma concentration was determined after 1 hr at a dose 30 mg/kg administered orally to rat-4. It is filed as ADME, organism-based. The note with it: po. Also noted: dose 30 mg/kg, route oral. The method in brief:
as §1

Data set [21] concerns the target Platelet-derived growth factor receptor alpha (Homo sapiens, UniProt P16234). Put plainly: Inhibition of PDGF receptor alpha autophosphorylation.
A short description of data set [22]: Plasma concentration was determined after 8 hr at a dose 30 mg/kg administered orally to rat-12. It is filed as ADME, organism-based. Also noted: dose 30 mg/kg, route oral. The note with it: po. The method in brief:
as §1

A short description of data set [23]: Plasma concentration was determined after 1 hr at a dose 30 mg/kg administered orally to rat-12. It is filed as ADME, organism-based. Also noted: dose 30 mg/kg, route oral. The note with it: po. The method in brief:
as §1

Data set [24] in a line: pharmacokinetic parameter was evaluated after oral administration of 30 mg/kg to rat. It is filed as ADME, organism-based. The arrangement: dose 30 mg/kg, route oral. The note with it: in vivo. Summed up: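 Sprague-Dawley rats, n=3, dosed orally at 30 mg/kg. Plasma drug concentrations were followed to derive Tmax (h), Cmax (µg/mL), T1/2 (h) and AUC0-∞ (µg h/mL).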
Data set [25] can be described thus: Lipophilicity was reported. It is filed as physicochemical. The note with it: octanol/water.
The nature of data set [26]: Plasma concentration was determined after 1 hr at a dose 30 mg/kg administered orally to rat-11. The note with it: po. It is filed as ADME, organism-based. Also noted: dose 30 mg/kg, route oral. Summed up: as §1
Data set [27] is described as follows: Plasma concentration was determined after 8 hr at a dose 30 mg/kg administered orally to rat-11. It is filed as ADME, organism-based. Also noted: dose 30 mg/kg, route oral. The note with it: po. Summed up:
as §1

Data set [28] can be described thus: Solubility in aqueous phosphate buffer (pH 7.4) at 20c was determined. It is filed as physicochemical.

Chain of Platelet-derived growth factor receptor alpha (P16234 whole entry): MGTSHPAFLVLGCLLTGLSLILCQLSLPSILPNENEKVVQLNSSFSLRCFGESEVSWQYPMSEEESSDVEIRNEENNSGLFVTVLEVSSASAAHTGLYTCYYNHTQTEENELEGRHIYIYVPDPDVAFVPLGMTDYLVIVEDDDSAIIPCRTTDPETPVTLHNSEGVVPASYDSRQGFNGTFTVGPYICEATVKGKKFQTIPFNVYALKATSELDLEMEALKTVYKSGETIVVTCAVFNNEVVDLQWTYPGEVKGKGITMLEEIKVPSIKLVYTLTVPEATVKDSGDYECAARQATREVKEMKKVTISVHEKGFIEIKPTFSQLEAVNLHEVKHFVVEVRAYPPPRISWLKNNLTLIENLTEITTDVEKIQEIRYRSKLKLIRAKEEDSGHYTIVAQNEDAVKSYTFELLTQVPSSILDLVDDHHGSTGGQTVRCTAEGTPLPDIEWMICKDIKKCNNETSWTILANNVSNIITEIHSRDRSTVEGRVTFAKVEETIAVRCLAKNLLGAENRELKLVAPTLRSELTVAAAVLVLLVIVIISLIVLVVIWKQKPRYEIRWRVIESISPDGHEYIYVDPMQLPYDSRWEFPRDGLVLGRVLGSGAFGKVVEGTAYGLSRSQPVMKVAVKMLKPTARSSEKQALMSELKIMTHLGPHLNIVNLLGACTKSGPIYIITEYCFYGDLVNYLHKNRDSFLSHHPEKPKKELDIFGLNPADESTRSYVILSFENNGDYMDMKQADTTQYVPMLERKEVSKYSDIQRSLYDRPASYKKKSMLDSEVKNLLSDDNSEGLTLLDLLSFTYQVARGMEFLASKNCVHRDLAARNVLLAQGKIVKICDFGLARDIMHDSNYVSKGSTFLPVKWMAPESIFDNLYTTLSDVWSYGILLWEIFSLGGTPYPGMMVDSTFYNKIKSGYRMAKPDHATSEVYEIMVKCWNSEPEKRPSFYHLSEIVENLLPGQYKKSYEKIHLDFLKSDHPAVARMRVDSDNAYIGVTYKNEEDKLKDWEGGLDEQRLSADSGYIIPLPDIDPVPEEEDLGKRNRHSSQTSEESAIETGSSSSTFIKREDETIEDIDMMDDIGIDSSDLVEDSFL
Chain of Macrophage colony-stimulating factor 1 receptor (P07333 whole entry): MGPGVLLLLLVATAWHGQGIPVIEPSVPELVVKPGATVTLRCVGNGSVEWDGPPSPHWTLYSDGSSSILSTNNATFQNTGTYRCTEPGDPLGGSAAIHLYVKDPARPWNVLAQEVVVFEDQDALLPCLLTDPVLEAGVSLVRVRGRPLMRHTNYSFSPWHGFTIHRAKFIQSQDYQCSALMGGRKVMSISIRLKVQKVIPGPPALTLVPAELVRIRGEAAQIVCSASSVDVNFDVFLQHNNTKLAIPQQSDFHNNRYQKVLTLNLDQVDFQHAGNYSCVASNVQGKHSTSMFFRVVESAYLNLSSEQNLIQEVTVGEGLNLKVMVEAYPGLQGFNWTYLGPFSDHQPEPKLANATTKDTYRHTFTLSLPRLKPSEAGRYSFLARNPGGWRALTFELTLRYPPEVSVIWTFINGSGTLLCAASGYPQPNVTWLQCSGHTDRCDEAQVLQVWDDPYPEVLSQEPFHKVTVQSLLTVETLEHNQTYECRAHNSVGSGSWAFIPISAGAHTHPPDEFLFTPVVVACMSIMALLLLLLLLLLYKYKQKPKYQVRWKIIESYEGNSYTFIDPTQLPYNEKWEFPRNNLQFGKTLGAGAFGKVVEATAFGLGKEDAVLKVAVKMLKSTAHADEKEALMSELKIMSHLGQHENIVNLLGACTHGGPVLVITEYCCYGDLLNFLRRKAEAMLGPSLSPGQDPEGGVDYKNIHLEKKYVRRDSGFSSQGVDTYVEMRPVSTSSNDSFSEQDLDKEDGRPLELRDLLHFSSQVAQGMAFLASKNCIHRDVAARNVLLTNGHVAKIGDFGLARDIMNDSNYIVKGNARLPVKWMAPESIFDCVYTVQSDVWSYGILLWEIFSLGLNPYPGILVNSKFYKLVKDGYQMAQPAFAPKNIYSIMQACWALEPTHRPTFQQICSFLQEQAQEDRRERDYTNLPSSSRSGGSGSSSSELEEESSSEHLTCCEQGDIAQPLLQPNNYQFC
Chain of Dual specificity mitogen-activated protein kinase kinase 1 (Q02750 whole entry): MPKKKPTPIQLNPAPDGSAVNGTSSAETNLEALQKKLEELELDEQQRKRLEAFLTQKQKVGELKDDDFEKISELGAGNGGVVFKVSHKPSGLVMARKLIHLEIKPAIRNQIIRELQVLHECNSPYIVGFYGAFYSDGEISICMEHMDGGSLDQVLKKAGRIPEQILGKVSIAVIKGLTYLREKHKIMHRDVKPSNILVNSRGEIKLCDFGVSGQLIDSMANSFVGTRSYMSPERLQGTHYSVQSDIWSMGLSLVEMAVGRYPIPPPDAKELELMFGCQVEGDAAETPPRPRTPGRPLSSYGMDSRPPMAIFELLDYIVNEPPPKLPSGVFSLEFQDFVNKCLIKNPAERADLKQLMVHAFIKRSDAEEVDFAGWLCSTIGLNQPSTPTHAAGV
Chain of Proto-oncogene tyrosine-protein kinase Src (P12931 2-536 limits assumed): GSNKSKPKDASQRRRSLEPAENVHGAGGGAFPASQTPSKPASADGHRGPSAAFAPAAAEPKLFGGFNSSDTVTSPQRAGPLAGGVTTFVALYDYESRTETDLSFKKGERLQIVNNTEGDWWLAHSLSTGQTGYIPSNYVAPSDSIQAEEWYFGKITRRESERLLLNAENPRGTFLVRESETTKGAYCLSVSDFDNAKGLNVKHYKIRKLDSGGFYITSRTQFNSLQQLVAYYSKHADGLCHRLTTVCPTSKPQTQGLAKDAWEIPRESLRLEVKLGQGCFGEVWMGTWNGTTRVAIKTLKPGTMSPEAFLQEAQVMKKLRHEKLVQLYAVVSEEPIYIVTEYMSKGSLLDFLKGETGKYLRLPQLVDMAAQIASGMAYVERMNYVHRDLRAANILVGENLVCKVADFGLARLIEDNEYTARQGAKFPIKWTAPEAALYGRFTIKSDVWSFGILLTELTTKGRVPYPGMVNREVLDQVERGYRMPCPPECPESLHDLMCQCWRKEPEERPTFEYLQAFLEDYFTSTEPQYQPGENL

As for `COc1ccc(CNC(=S)N2CCN(c3ncnc4cc(OC)c(OC)cc34)CC2)cc1`, the concentration at 8 h in data set [1] is 500 ng/mL; in [2], 400 ng/mL. The concentration at 1 h amounted to 2500 ng/mL in [3] and 2300 ng/mL in data set [5]. Also, the IC50 in [4] amounted to 0.1 µM.

Turning to `COc1cc2ncnc(N3CCN(/C(S)=N\Cc4ccccc4)CC3)c2cc1OC`, the IC50 is > 30 µM in data set [6]; > 30 µM in [8]; > 30 µM in [9]; > 30 uM l-1 in data set [10]; > 30 µM in [12]; > 30 uM l-1 on MAP kinase p38. Also, the IC50 in [13] is > 30 µM; in [14] it was > 200 uM l-1; in [15], > 30 uM l-1; on Protein kinase C (PKC), > 30 uM l-1; in [16], > 30 µM; in data set [18], > 30 µM. In addition, the IC50 in data set [19] was > 30 µM; in data set [21] it was 0.24 µM. The concentration at 8 h in data set [7] was 900 ng/mL; in data set [17], 1600 ng/mL. The concentration at 1 h in data set [11] was found to be 5400 ng/mL; in [20] it was 8100 ng/mL.

`COc1cc2ncnc(N3CCN(C(=O)Nc4ccsc4)CC3)c2cc1OC` registered a concentration at 8 h in data set [22] of 700 ng/mL. In addition, in data set [23], the concentration at 1 h was 7700 ng/mL. Besides, in data set [24], the AUC amounted to 145 µg·h/mL, the Cmax was found to be 15900 ng/mL, the Tmax was determined as 3.33 h and the half-life is 4.25 h. The same compound yielded a logD in data set [25] of 2.72. In data set [26], this compound came in with a concentration at 1 h of 12400 ng/mL. In data set [27], this compound returned a concentration at 8 h of 3700 ng/mL. The compound also gave a solubility in data set [28] of 2 µg/mL (≈ 5.01 µM).

As a reminder, the AUC is the area under the concentration-time curve, a measure of exposure. Read a low AUC as low exposure. Usually Cmax stands for the highest concentration seen after dosing. One may read the Tmax as the time from dosing to the highest level. By half-life is commonly meant the time needed for the level to fall by half in the phase considered. Lower therefore signals rapid decline. Broadly, the logD is lipophilicity at a set pH, counting ionised and neutral species. A higher logD goes with a more lipophilic compound. A word on the solubility: it is the concentration that dissolves in the medium under given conditions. Read a high solubility as a readily soluble substance.
